Source: ChEMBL document CHEMBL4190252, “Synthesis, antitumor activity and CDK1 inhibiton of new thiazole nortopsentin analogues” (Eur J Med Chem, 2017)
Calls of active or inactive are those of the source. The calls are words filed in the database; no cut-off is given here.

Key:
MOLT-4 = assay: Growth inhibition of human MOLT4 cells incubated for 48 hrs by sulforhodamine B assay; assay type: functional; details: MOLT-4, 48 h
In short: (§1)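 NCI full panel screen: five 10-fold dilutions (10^-4–10^-8 M). GI50 is the molar concentration giving 50% inhibition of net cell growth.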

OVCAR-8 = assay: Growth inhibition of human OVCAR8 cells incubated for 48 hrs by sulforhodamine B assay; assay type: functional; details: OVCAR-8, 48 h; in short: as §1
OVCAR-4 = assay: Growth inhibition of human OVCAR4 cells incubated for 48 hrs by sulforhodamine B assay; assay type: functional; details: OVCAR-4, 48 h; in short: as §1
UO-31 = assay: Growth inhibition of human UO31 cells incubated for 48 hrs by sulforhodamine B assay; assay type: functional; details: UO-31, 48 h
In short: (§2)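 NCI full-panel human tumour cell screen. Cells were exposed to five 10-fold dilutions from 10^-4 to 10^-8 M. GI50 is the molar concentration giving 50% inhibition of net cell growth, and a mean graph midpoint was calculated across the panel.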

MDA-MB-435 = assay: Growth inhibition of human MDA-MB-435 cells incubated for 48 hrs by sulforhodamine B assay; assay type: functional; details: MDA-MB-435, 48 h; in short: as §1
PC-3 = assay: Growth inhibition of human PC3 cells incubated for 48 hrs by sulforhodamine B assay; assay type: functional; details: PC-3, 48 h; in short: as §1
SN12C = assay: Growth inhibition of human SN12C cells incubated for 48 hrs by sulforhodamine B assay; assay type: functional; in short: as §2
U-251 = assay: Growth inhibition of human U251 cells incubated for 48 hrs by sulforhodamine B assay; assay type: functional; details: U-251, 48 h; in short: as §2
UACC-257 = assay: Growth inhibition of human UACC257 cells incubated for 48 hrs by sulforhodamine B assay; assay type: functional; details: UACC-257, 48 h; in short: as §2
K562 = assay: Growth inhibition of human K562 cells incubated for 48 hrs by sulforhodamine B assay; assay type: functional; details: K562, 48 h; in short: as §1
OVCAR-3 = assay: Growth inhibition of human OVCAR3 cells incubated for 48 hrs by sulforhodamine B assay; assay type: functional; details: OVCAR-3, 48 h; in short: as §1
A549 = assay: Growth inhibition of human A549/ATCC cells incubated for 48 hrs by sulforhodamine B assay; assay type: functional; details: A549, 48 h; in short: as §1
KM12 = assay: Growth inhibition of human KM12 cells incubated for 48 hrs by sulforhodamine B assay; assay type: functional; details: KM12, 48 h; in short: as §1
OVCAR-5 = assay: Growth inhibition of human OVCAR5 cells incubated for 48 hrs by sulforhodamine B assay; assay type: functional; details: OVCAR-5, 48 h; in short: as §1
HOP-92 = assay: Growth inhibition of human HOP92 cells incubated for 48 hrs by sulforhodamine B assay; assay type: functional; details: HOP-92, 48 h; in short: as §1
RXF 393 = assay: Growth inhibition of human RXF393 cells incubated for 48 hrs by sulforhodamine B assay; assay type: functional; details: RXF 393, 48 h; in short: as §1
HT-29 = assay: Growth inhibition of human HT-29 cells incubated for 48 hrs by sulforhodamine B assay; assay type: functional; details: HT-29, 48 h; in short: as §1
SF-295 = assay: Growth inhibition of human SF295 cells incubated for 48 hrs by sulforhodamine B assay; assay type: functional; details: SF-295, 48 h; in short: as §1
MDA-MB-468 = assay: Growth inhibition of human MDA-MB-468 cells incubated for 48 hrs by sulforhodamine B assay; assay type: functional; details: MDA-MB-468, 48 h; in short: as §1
[1] = system: Panel NCI-60 (60 carcinoma cell lines); assay: Growth inhibition of human NCI60 cells at 10^-5 M incubated for 48 hrs by sulforhodamine B assay; assay type: functional, cell-based
HOP-62 = assay: Growth inhibition of human HOP62 cells incubated for 48 hrs by sulforhodamine B assay; assay type: functional; details: HOP-62, 48 h; in short: as §1
MCF7 [2] = assay: Induction of apoptosis in human MCF7 cells assessed as viable cells at 2 x 10^-6 M after 72 hrs by Annexin V/propidium iodide double staining-based flow cytometry (reference value: 98.9%); assay type: functional; details: MCF7, 72 h, read-out: Activity
In short: (§3)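 MCF-7 cells were grown in RPMI with 10% FBS, 2 mM L-glutamine and antibiotics at 37 °C in 5% CO2. They were seeded at 2.0 x 10^5 cells/cm2 in triplicate, left to adhere overnight, then treated for 72 h; DMSO 0.1% served as vehicle. Trypsinised cells at 2.0 x 10^5/mL were stained with annexin V-FITC and PI for 15 min at room temperature in the dark. At least 1.0 x 10^4 cells were gated into viable, early apoptotic, late apoptotic and necrotic quadrants.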

M14 = assay: Growth inhibition of human M14 cells incubated for 48 hrs by sulforhodamine B assay; assay type: functional; details: M14, 48 h; in short: as §1
SK-MEL-28 = assay: Growth inhibition of human SK-MEL-28 cells incubated for 48 hrs by sulforhodamine B assay; assay type: functional; details: SK-MEL-28, 48 h; in short: as §2
786-0 = assay: Growth inhibition of human 786-0 cells incubated for 48 hrs by sulforhodamine B assay; assay type: functional; details: 786-0, 48 h; in short: as §1
MDA-MB-231 = assay: Growth inhibition of human MDA-MB-231 cells incubated for 48 hrs by sulforhodamine B assay; assay type: functional; details: MDA-MB-231, 48 h; in short: as §1
SNB-75 = assay: Growth inhibition of human SNB75 cells incubated for 48 hrs by sulforhodamine B assay; assay type: functional; details: SNB-75, 48 h; in short: as §2
RPMI-8226 = assay: Growth inhibition of human RPMI8226 cells incubated for 48 hrs by sulforhodamine B assay; assay type: functional; details: RPMI-8226, 48 h; in short: as §1
SK-OV-3 = assay: Growth inhibition of human SKOV3 cells incubated for 48 hrs by sulforhodamine B assay; assay type: functional; details: SK-OV-3, 48 h; in short: as §2
BT-549 = assay: Growth inhibition of human BT549 cells incubated for 48 hrs by sulforhodamine B assay; assay type: functional; details: BT-549, 48 h; in short: as §1
CAKI-1 = assay: Growth inhibition of human Caki1 cells incubated for 48 hrs by sulforhodamine B assay; assay type: functional; details: CAKI-1, 48 h; in short: as §1
SR = assay: Growth inhibition of human SR cells incubated for 48 hrs by sulforhodamine B assay; assay type: functional; in short: as §2
EKVX = assay: Growth inhibition of human EKVX cells incubated for 48 hrs by sulforhodamine B assay; assay type: functional; in short: as §1
MCF7 [3] = assay: Cell cycle arrest in human MCF7 cells assessed as reduction in accumulation at S phase at GI50 concentration after 48 hrs by propidium iodide-staining based flow cytometry; assay type: functional
In short: (§4)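 Cells were trypsinized, washed in cold PBS, and 1 x 10^6 cells stained with 20 µg/ml PI plus 200 µg/ml RNase for 30 min at room temperature in the dark. At least 1x 10^4 cells were analysed by flow cytometry. Mean±SD of three experiments in triplicate.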

SF-268 = assay: Growth inhibition of human SF268 cells incubated for 48 hrs by sulforhodamine B assay; assay type: functional; details: SF-268, 48 h; in short: as §1
MCF7 [4] = assay: Cell cycle arrest in human MCF7 cells assessed as increase in accumulation at G2/M phase at GI50 concentration after 48 hrs by propidium iodide-staining based flow cytometry; assay type: functional; in short: as §4
DU-145 = assay: Growth inhibition of human DU145 cells incubated for 48 hrs by sulforhodamine B assay; assay type: functional; details: DU-145, 48 h; in short: as §1
CCRF-CEM = assay: Growth inhibition of human CCRF-CEM cells incubated for 48 hrs by sulforhodamine B assay; assay type: functional; in short: as §1
MCF7 [5] = assay: Induction of apoptosis in human MCF7 cells assessed as late apoptotic cells at 5 x 10^-8 M after 72 hrs by Annexin V/propidium iodide double staining-based flow cytometry (reference value: 0%); assay type: functional; in short: as §3

Structure (SMILES)	GI50 (OVCAR-8)	GI50 (OVCAR-4)	GI50 (UO-31)	GI50 (MDA-MB-435)	GI50 (PC-3)	GI50 (SN12C)	GI50 (U-251)	GI50 (K562)	GI50 (OVCAR-3)	GI50 (A549)	GI50 (KM12)	GI50 (OVCAR-5)	GI50 (HOP-92)	GI50 (RXF 393)	GI50 (HT-29)	GI50 (SF-295)	GI50 (MDA-MB-468)	growth inhibition (GI) [1]	GI50 (HOP-62)	GI50 (M14)	also measured
COCCn1cc(-c2csc(-c3c[nH]c4ccc(Br)cc34)n2)c2cccnc21	5.35 µM	2.74 µM	3.1 µM	4.12 µM	3.68 µM	7.72 µM	6.18 µM	3.6 µM	3.9 µM	6.89 µM	2.74 µM	4.83 µM	4.39 µM	3.3 µM	3.36 µM	2.83 µM	2.34 µM	Active	7.98 µM	3.27 µM	GI50 (MOLT-4): 3.87 µM; GI50 (UACC-257): 8.69 µM; viability at 2 µM (MCF7 [2]): 63.6%; GI50 (SK-MEL-28): 4.79 µM; GI50 (786-0): 4.03 µM; GI50 (MDA-MB-231): 2.65 µM; GI50 (SNB-75): 4.72 µM; GI50 (RPMI-8226): 5.14 µM; GI50 (SK-OV-3): 13.9 µM; GI50 (BT-549): 4.8 µM; GI50 (CAKI-1): 5.21 µM; GI50 (SR): 3.25 µM; GI50 (EKVX): 2.05 µM
COCCn1cc(-c2csc(-c3c[nH]c4ccc(F)cc34)n2)c2cccnc21	4.1 µM	2.59 µM	4.41 µM	0.9 µM	5.06 µM	> 100 µM	5.14 µM	2.12 µM	3.34 µM	4.51 µM	1.77 µM	10.1 µM	6.29 µM	5.91 µM	2.9 µM	3.2 µM	2.44 µM	Active	2.02 µM	3.14 µM	GI50 (MOLT-4): 5.56 µM; Activity (MCF7 [3]): Active; GI50 (SF-268): 7.67 µM; Activity (MCF7 [4]): Active; viability at 2 µM (MCF7 [2]): 70.7%; GI50 (SK-MEL-28): 7.72 µM; GI50 (786-0): 5.12 µM; GI50 (MDA-MB-231): 2.59 µM; GI50 (SNB-75): 2.97 µM; GI50 (DU-145): 18.8 µM; GI50 (BT-549): 4.26 µM; GI50 (CAKI-1): 9.54 µM; GI50 (SR): 3.24 µM; GI50 (EKVX): 1.98 µM
COCCn1cc(-c2nc(-c3c[nH]c4ncccc34)cs2)c2cc(OC)ccc21	4.11 µM	0.03 µM	2.31 µM	6.41 µM	4.22 µM	5.51 µM	4.43 µM	4.79 µM	4.66 µM	4.41 µM	0.16 µM	0.61 µM	0.99 µM	1.18 µM	4.31 µM	2.7 µM	0.03 µM	Active	2.12 µM	5.82 µM	GI50 (MOLT-4): 6.02 µM; GI50 (CCRF-CEM): 6.7 µM; Activity (MCF7 [3]): Active; GI50 (UACC-257): 4.26 µM; GI50 (SF-268): 4.42 µM; Activity (MCF7 [4]): Active; Activity (MCF7 [5]): 0.1%; GI50 (SK-MEL-28): 7.39 µM; GI50 (786-0): 3.44 µM; GI50 (MDA-MB-231): 2.02 µM; GI50 (SNB-75): 1.1 µM; GI50 (RPMI-8226): 7.09 µM; GI50 (DU-145): 4.28 µM; GI50 (SK-OV-3): 3.49 µM; GI50 (BT-549): 2.38 µM; GI50 (CAKI-1): 4.36 µM; GI50 (SR): 1.28 µM; GI50 (EKVX): 0.07 µM
COCCn1cc(-c2csc(-c3c[nH]c4ccccc34)n2)c2cccnc21	8 µM	1.76 µM	4.15 µM	0.86 µM	6.81 µM	> 100 µM	6.12 µM	2.8 µM	2.94 µM	7.1 µM	0.76 µM	28.2 µM	14.9 µM	5.76 µM	3.19 µM	3.35 µM	0.97 µM	Active	2.82 µM	3.22 µM	GI50 (CCRF-CEM): > 100 µM; Activity (MCF7 [3]): Active; GI50 (UACC-257): > 100 µM; GI50 (SF-268): 6.98 µM; Activity (MCF7 [4]): Active; viability at 2 µM (MCF7 [2]): 53.4%; GI50 (SK-MEL-28): 8.19 µM; GI50 (786-0): 6.25 µM; GI50 (MDA-MB-231): 5.05 µM; GI50 (SNB-75): 1.43 µM; GI50 (DU-145): 15.4 µM; GI50 (SK-OV-3): 14.8 µM; GI50 (BT-549): 4.45 µM; GI50 (CAKI-1): 8.36 µM; GI50 (SR): 3.02 µM; GI50 (EKVX): 2 µM
